In ChEMBL document CHEMBL1156756, “4-Oxo-beta-lactams (azetidine-2,4-diones) are potent and selective inhibitors of human leukocyte elastase” (J Med Chem, 2010):
The source made the active and inactive calls. The calls are words filed in the database; no cut-off is given here.

Legend:
[1] = target: T1, Myeloblastin (Homo sapiens) (UniProt P24158); assay: Inhibition of human proteinase 3
T1 sequence (whole entry): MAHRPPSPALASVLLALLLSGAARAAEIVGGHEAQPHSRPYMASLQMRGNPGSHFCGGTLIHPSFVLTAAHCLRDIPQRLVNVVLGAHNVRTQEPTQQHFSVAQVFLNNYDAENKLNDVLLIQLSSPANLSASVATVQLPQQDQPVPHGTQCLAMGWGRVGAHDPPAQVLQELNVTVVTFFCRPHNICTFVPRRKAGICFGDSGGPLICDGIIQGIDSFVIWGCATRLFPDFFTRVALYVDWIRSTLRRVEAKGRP
Method in brief: (§1)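 Proteinase 3 stock (325 nM in 0.05 M acetate pH 6, 150 mM NaCl) mixed at 25 °C with inhibitor in DMSO and MeOSuc-Ala-Ala-Pro-Val-p-nitroanilide (stock 50 mM in DMSO) in 0.1 M HEPES pH 7.2. A410 followed for 20 000 s. Progress curves fitted to slow-binding equations. Uninhibited controls ran linearly.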

Papain (Carica papaya) = target: T2, Papain (Carica papaya) (UniProt P00784); assay: Inhibition of papaya papain at 60 uM
T2 sequence (whole entry): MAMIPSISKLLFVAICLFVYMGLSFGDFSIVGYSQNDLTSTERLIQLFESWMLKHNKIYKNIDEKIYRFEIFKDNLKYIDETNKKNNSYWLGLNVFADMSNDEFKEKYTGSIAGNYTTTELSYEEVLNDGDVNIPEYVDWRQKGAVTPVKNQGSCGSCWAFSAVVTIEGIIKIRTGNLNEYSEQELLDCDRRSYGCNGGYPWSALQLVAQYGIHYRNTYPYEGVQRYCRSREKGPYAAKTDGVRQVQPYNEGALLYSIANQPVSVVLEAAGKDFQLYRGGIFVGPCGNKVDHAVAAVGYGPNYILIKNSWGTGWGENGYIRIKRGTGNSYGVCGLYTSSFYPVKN
Method in brief: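 Incubation method. Activated papain was held with inhibitor at 25 °C in 50 mM potassium phosphate pH 7.0 with 2.5 mM EDTA. At intervals, aliquots were assayed with BAPA substrate (stock 10 mM in DMSO) in the same buffer, reading A410 for 4 min. Inhibitor-free controls were run in parallel.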

[2] = target: T3, Cathepsin G (Homo sapiens) (UniProt P08311); assay: Inhibition of human cathepsin G at 60 uM
T3 sequence (whole entry): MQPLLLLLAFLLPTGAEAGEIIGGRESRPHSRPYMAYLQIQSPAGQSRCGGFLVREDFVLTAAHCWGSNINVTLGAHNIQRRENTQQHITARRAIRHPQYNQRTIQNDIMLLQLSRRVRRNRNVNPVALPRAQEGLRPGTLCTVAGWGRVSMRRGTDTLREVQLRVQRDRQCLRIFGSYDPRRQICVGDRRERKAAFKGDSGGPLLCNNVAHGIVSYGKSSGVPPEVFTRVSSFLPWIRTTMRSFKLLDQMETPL
Method in brief: (§2)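 Cathepsin G stock (680 nM in 0.05 M acetate, pH 5.5) mixed at 25 °C with inhibitor in DMSO and Suc-Ala-Ala-Pro-Phe-p-nitroanilide (stock 42.5 mM in DMSO) in 0.1 M HEPES pH 7.5. A410 recorded continuously for 20 min. Progress curves fitted with slow-binding kinetics. Uninhibited controls ran linearly. Highest concentration tested 60 μM.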

[3] = Stability in human plasma assessed as half life at pH 7.4
[4] = Chemical stability in phosphate buffer assessed as half life at pH 7.4; type: physicochemical
[5] = target: T3, Cathepsin G (Homo sapiens); assay: Inhibition of human cathepsin G; method in brief: as §2
[6] = target: T1, Myeloblastin (Homo sapiens); assay: Inhibition of human proteinase 3 at 60 uM; method in brief: as §1
[7] = target: T1, Myeloblastin (Homo sapiens); assay: Inhibition of human proteinase 3 at 10 uM; method in brief: as §1

## CCC1(CC)C(=O)N(c2ccc(Cl)cc2)C1=O
[1]; TDE = time-dependent effect
  Activity: tde

## CCC1(CC)C(=O)N(c2ccc(CSc3nc4cc(C(=O)O)ccc4o3)cc2)C1=O
Papain (Carica papaya)
  Activity: inactive
[2]
  Activity: inactive
[1]
  Activity: 689 M⁻¹ s⁻¹

## CCC1(CC)C(=O)N(c2ccccc2CSc2nccn2C)C1=O
[1]; TDE = time-dependent effect
  Activity: tde

## CCC1(CC)C(=O)N(c2ccc(CSc3nc4ccccc4s3)nc2)C1=O
[3]
  half-life: 0.2 h
[4]
  half-life: 13 h
Papain (Carica papaya)
  Activity: inactive
[2]
  Activity: inactive
[1]
  Activity: 4080 M⁻¹ s⁻¹

## CCC1(CC)C(=O)N(c2ccccc2CSc2nc3ccccc3o2)C1=O
Papain (Carica papaya)
  Activity: inactive
[2]
  Activity: inactive
[1]
  Activity: 361 M⁻¹ s⁻¹

## CCC1(CC)C(=O)N(c2ccc(CSc3nc4ccccc4s3)cc2)C1=O
[3]
  half-life: 0.4 h
[4]
  half-life: 10 h
[1]; TDE = time-dependent effect
  Activity: tde

## CCC1(CC)C(=O)N(Cc2ccccc2)C1=O
[1]; TDE = time-dependent effect
  Activity: tde

## CCC1(CC)C(=O)N(c2cccnc2)C1=O
[1]; TDE = time-dependent effect
  Activity: tde

## CCC1(CC(C)C)C(=O)N(c2ccccc2)C1=O
[1]; TDE = time-dependent effect
  Activity: tde

## CCC1(CC)C(=O)N(c2ccc(OC)cc2)C1=O
[1]; TDE = time-dependent effect
  Activity: tde

## CCC1(CC)C(=O)N(c2ccc(CSc3nnc(-c4ccccc4)o3)cc2)C1=O
[1]; TDE = time-dependent effect
  Activity: tde

## CC1(C)C(=O)N(c2ccccc2)C1=O
[1]; TDE = time-dependent effect
  Activity: tde

## CC1(C)C(=O)N(Cc2ccccc2)C1=O
[1]; TDE = time-dependent effect
  Activity: tde

## CCC1(CC)C(=O)N(c2ccccc2C)C1=O
[1]; TDE = time-dependent effect
  Activity: tde

## CCC1(CC)C(=O)N(c2ccc(C)cc2)C1=O
[1]; TDE = time-dependent effect
  Activity: tde

## CCC1(CC)C(=O)N(c2cccc3ccccc23)C1=O
Papain (Carica papaya)
  Activity: inactive
[5]
  Activity: 35.6 M⁻¹ s⁻¹

## CCC1(CC)C(=O)N(c2ccc(CSc3ccccc3)cc2)C1=O
Papain (Carica papaya)
  Activity: inactive
[1]
  Activity: 122 M⁻¹ s⁻¹

## CCCCC1(CC)C(=O)N(c2ccccc2)C1=O
Papain (Carica papaya)
  Activity: inactive
[5]
  Activity: 47.3 M⁻¹ s⁻¹

## CCC1(CC)C(=O)N(c2ccccc2)C1=O
[1]; TDE = time-dependent effect
  Activity: tde

## CC1(Cc2ccccc2)C(=O)N(c2ccccc2)C1=O
Papain (Carica papaya)
  Activity: inactive
[2]
  Activity: inactive
[6]
  inhibition: 22%

## CC1(C)C(=O)N(c2ccc(Cl)cc2)C1=O
[1]; TDE = time-dependent effect
  Activity: tde

## CCC1(Cc2ccccc2)C(=O)N(c2ccccc2)C1=O
Papain (Carica papaya)
  Activity: inactive
[2]
  Activity: inactive
[1]
  Activity: 20.2 M⁻¹ s⁻¹

## CCC1(CC)C(=O)N(c2ccc(CSc3nc4ccccc4o3)cc2)C1=O
Papain (Carica papaya)
  Activity: inactive
[2]
  Activity: inactive
[1]
  Activity: 29.6 M⁻¹ s⁻¹

## CCC1(CC)C(=O)N(c2ccc(C)nc2)C1=O
[1]; TDE = time-dependent effect
  Activity: tde

## CCC1(CC)C(=O)N(c2ccccc2CSc2nc3ccccc3s2)C1=O
[3]
  half-life: 1.6 h
[4]
  half-life: 37 h
[1]; TDE = time-dependent effect
  Activity: tde

## CCC1(CC)C(=O)N(c2ccccc2CSc2nnc(-c3ccccc3)o2)C1=O
[1]; TDE = time-dependent effect
  Activity: tde

## CCOC(=O)CN1C(=O)C(CC)(CC)C1=O
[1]; TDE = time-dependent effect
  Activity: tde

## CCC1(CC)C(=O)N(c2ccc(C#N)cc2)C1=O
[7]
  inhibition: 16%
Papain (Carica papaya)
  Activity: inactive
[5]
  Activity: 36.5 M⁻¹ s⁻¹
